Assay results as given in ChEMBL document CHEMBL2412953, “Synthesis and biological evaluation of new N-alkylcarbazole derivatives as STAT3 inhibitors: preliminary study” (Eur J Med Chem, 2013).
Blank lines part the entries; values can stand above or below the compound they belong to. The source made the active and inactive calls. The calls are words filed in the database; no cut-off is given here.

Assays:
[1] = molecular target: Signal transducer and activator of transcription 3 (Homo sapiens) (UniProt P40763); test: Inhibition of IL-6-stimulated STAT3 activation in human THP1 cells at 50 uM incubated for 30 mins prior to IL-6 stimulation measured after 15 mins by EMSA relative to control; format: cell-based; settings: THP-1
Chain of Signal transducer and activator of transcription 3 (Homo sapiens) (P40763 whole entry): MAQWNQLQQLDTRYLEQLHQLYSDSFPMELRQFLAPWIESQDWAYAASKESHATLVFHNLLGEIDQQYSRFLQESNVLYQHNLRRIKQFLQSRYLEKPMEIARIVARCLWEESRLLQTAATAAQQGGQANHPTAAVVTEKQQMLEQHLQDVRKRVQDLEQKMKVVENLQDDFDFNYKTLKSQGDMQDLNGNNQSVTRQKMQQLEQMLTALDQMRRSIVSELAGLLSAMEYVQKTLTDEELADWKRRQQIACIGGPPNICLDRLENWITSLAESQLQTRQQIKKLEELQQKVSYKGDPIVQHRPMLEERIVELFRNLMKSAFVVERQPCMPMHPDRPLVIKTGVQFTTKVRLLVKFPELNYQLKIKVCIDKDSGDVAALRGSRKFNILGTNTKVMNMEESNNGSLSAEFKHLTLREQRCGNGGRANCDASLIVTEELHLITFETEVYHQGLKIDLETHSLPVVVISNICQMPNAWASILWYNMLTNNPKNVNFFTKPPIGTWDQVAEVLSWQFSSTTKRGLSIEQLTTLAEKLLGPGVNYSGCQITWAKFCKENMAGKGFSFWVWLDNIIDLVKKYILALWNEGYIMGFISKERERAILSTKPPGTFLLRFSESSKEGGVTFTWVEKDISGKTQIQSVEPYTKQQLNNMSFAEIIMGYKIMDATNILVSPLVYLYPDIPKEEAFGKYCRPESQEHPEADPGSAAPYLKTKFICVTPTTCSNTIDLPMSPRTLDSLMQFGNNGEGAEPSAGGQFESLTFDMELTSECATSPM
Outline: (§1)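 THP-1 cells (1.5 × 10⁶/mL; RPMI 1640, 10% FBS, 37 °C, 5% CO₂) pretreated 30 min with compound, then IL-6 20 ng/mL for 15 min. Nuclear extracts, made with protease inhibitors, were assayed for STAT3 DNA-binding by EMSA in Hepes pH 7.9 buffer with poly(dI-dC). Gel bands quantified by densitometry; % inhibition versus IL-6 alone, mean ± SD.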

THP-1 [2] = test: Effect on total STAT3 level in IL-6-stimulated human THP1 cells at 50 uM incubated for 30 mins prior to IL-6 stimulation measured after 15 mins by Western blot analysis; format: functional, cell-based
[3] = molecular target: T1, Signal transducer and activator of transcription 1-alpha/beta (Homo sapiens) (UniProt P42224); test: Inhibition of IFNgamma-induced STAT1 activation in human THP1 cells at 50 uM incubated for 30 mins prior to IFNgamma induction measured after 30 mins by EMSA; format: cell-based; settings: THP-1
T1 sequence (whole entry): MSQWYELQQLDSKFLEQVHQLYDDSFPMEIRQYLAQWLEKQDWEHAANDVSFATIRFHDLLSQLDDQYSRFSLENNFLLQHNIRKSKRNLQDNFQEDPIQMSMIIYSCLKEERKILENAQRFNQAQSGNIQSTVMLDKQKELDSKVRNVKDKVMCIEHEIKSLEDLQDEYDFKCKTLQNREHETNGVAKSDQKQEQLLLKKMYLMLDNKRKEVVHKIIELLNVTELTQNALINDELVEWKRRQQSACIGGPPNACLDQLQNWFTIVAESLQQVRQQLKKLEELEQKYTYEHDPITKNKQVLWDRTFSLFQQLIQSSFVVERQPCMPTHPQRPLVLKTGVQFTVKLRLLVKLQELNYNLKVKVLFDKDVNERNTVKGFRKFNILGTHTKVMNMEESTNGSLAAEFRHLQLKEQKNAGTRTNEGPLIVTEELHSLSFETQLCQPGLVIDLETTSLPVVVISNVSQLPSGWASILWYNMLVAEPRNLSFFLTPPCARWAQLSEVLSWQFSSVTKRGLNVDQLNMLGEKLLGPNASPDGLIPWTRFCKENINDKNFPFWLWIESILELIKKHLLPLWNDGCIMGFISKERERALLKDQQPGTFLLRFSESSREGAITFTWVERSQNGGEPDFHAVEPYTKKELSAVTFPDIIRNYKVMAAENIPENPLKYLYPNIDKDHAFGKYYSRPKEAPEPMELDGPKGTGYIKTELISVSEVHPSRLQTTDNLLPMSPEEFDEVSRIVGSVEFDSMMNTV
Outline: (§2)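 THP-1 cells (1.5 × 10⁶/mL) pretreated 30 min with compound, then stimulated 30 min with IFNγ (STAT1) or TNFα plus LPS (NF-κB). Nuclear extracts were analysed for DNA-binding by EMSA.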

THP-1 [4] = test: Inhibition of TNFalpha and LPS-induced NFkappaB activation in human THP1 cells at 50 uM incubated for 30 mins prior to TNFalpha and LPS-induction measured after 30 mins by EMSA; format: cell-based; outline: as §2
[5] = molecular target: Signal transducer and activator of transcription 3 (Homo sapiens) (UniProt P40763); test: Inhibition of IL-6-induced cytosolic STAT3 phosphorylation at Tyr705 in human THP1 cells at 50 uM incubated for 30 mins prior to IL-6 induction measured after 15 mins by Western blot analysis; format: cell-based; settings: THP-1
Outline: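 THP-1 cells (1.5 × 10⁶/mL) pretreated 30 min, then IL-6 20 ng/mL for 15 min. Cells were lysed at 4 °C in HEPES pH 7.4 NP-40 buffer with protease and phosphatase inhibitors. Lysate protein was run on 7.5% SDS-PAGE, blotted to PVDF and probed overnight at 4 °C with rabbit anti-phospho-Tyr705 STAT3.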

[6] = molecular target: Signal transducer and activator of transcription 3 (Homo sapiens) (UniProt P40763); test: Inhibition of IL-6-stimulated STAT3 activation in human THP1 cells at 100 uM incubated for 30 mins prior to IL-6 stimulation measured after 15 mins by EMSA relative to control; format: cell-based; settings: THP-1; outline: as §1

inhibition [1]: 95% | inhibition [3]: inactive | inhibition [5]: Active
Compound: COC(=O)c1cc(OCCCCCCn2c3ccc(OC)cc3c3c(C)ccc(C)c32)cc(C(=O)OC)c1
Activity (THP-1 [2]): inactive | inhibition (THP-1 [4]): inactive

inhibition [6]: 3%
Compound: COC(=O)c1ccccc1OCCCCCCn1c2ccccc2c2c(O)cccc21

inhibition [1]: 50% | inhibition [3]: inactive | inhibition [5]: Active
Compound: COC(=O)c1cc(OCCCCCn2c3ccc(OC)cc3c3c(C)ccc(C)c32)cc(C(=O)OC)c1
Activity (THP-1 [2]): inactive | inhibition (THP-1 [4]): inactive

inhibition [6]: 1%
Compound: COC(=O)c1ccccc1OCCCCCCn1c2ccccc2c2ccc(O)cc21

inhibition [6]: 20%
Compound: COC(=O)c1cc(OCCCCCn2c3ccccc3c3c(O)cccc32)cc(C(=O)OC)c1

inhibition [6]: 3%
Compound: COC(=O)c1ccccc1OCCCCCn1c2ccc(OC)cc2c2c(C)ccc(C)c21

Continued, compound first:

Compound: COC(=O)c1ccccc1OCCCCCCn1c2ccc(OC)cc2c2c(C)ccc(C)c21
inhibition [6]: 1%

Compound: COC(=O)c1cc(OCCCCCCCn2c3ccccc3c3c(O)cccc32)cc(C(=O)OC)c1
inhibition [6]: 6%

Compound: COC(=O)c1cc(OCCCCCCn2c3ccccc3c3c(O)cccc32)cc(C(=O)OC)c1
inhibition [6]: 5%

Compound: COC(=O)c1cc(OCCCCCn2c3ccccc3c3ccc(O)cc32)cc(C(=O)OC)c1
inhibition [6]: 1%

Compound: COC(=O)c1cc(OCCCCCCCn2c3ccccc3c3ccc(O)cc32)cc(C(=O)OC)c1
inhibition [6]: 5%

Compound: COC(=O)c1cc(OCCCCCCCn2c3ccc(OC)cc3c3c(C)ccc(C)c32)cc(C(=O)OC)c1
inhibition [1]: 90% | Activity (THP-1 [2]): inactive | inhibition [3]: inactive | inhibition (THP-1 [4]): inactive | inhibition [5]: Active

Compound: COC(=O)c1ccccc1OCCCCCCCn1c2ccc(OC)cc2c2c(C)ccc(C)c21
inhibition [6]: 6%

Compound: COC(=O)c1cc(OCCCCCCn2c3ccccc3c3ccc(O)cc32)cc(C(=O)OC)c1
inhibition [6]: 1%
